Reference: ChEMBL document CHEMBL1134607, “Synthesis and structure-activity relationships of a new model of arylpiperazines. Study of the 5-HT(1a)/alpha(1)-adrenergic receptor affinity by classical hansch analysis, artificial neural networks, and computational simulation of ligand recognition” (J Med Chem, 2001)

Legend:
[1] = target: T1, 5-hydroxytryptamine receptor 1A (Rattus norvegicus, UniProt P19327); experiment: In vitro binding affinity towards 5-hydroxytryptamine 1A receptor in rat cerebral cortex membranes; assay type: cell membranes, Membrane
T1 sequence (P19327 whole entry): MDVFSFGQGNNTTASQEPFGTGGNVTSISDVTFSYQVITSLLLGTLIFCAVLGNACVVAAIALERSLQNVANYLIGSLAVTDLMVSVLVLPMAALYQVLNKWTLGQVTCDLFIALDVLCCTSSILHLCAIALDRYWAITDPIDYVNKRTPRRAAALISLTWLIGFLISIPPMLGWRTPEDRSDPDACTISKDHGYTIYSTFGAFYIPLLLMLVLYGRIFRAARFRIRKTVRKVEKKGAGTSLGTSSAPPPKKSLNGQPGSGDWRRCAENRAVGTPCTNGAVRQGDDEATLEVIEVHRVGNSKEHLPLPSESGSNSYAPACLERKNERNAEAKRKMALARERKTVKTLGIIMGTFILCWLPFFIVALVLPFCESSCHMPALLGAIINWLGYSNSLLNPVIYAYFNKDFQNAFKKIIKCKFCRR
Outline: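 Rat cerebral cortex membranes, washed and preincubated 10 min at 37 °C. About 1 mg protein incubated 15 min at 37 °C with 0.6 nM [3H]8-OH-DPAT in 50 mM Tris-HCl pH 7.4 containing 10 nM clonidine and 30 nM prazosin. Nonspecific binding with 10 µM 5-HT. Triplicates, filtration, scintillation counting. Ki by Cheng-Prusoff from fitted IC50. Prescreen at 10^-6 M, full curves if displacement ≥55%.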

[2] = target: T2, Adrenergic receptor alpha-1 (Rattus norvegicus, UniProt P15823+P23944+P43140); experiment: In vitro binding affinity towards alpha-1 adrenergic receptor in rat cerebral cortex membranes; assay type: cell membranes, Membrane
T2 sequence (P15823 whole entry): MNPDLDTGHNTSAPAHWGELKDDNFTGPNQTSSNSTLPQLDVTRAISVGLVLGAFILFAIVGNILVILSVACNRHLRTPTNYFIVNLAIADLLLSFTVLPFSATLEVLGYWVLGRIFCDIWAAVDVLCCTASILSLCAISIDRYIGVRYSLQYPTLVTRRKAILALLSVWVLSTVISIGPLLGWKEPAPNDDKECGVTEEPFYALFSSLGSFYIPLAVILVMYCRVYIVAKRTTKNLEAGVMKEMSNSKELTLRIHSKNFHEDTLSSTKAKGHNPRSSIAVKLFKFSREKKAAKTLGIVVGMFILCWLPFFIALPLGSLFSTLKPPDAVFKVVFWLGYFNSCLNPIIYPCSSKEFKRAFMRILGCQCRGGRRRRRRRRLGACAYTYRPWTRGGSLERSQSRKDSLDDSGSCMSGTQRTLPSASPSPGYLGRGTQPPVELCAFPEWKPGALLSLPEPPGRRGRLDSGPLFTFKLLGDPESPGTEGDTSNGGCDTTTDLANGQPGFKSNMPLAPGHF
T2 sequence (P23944 whole entry): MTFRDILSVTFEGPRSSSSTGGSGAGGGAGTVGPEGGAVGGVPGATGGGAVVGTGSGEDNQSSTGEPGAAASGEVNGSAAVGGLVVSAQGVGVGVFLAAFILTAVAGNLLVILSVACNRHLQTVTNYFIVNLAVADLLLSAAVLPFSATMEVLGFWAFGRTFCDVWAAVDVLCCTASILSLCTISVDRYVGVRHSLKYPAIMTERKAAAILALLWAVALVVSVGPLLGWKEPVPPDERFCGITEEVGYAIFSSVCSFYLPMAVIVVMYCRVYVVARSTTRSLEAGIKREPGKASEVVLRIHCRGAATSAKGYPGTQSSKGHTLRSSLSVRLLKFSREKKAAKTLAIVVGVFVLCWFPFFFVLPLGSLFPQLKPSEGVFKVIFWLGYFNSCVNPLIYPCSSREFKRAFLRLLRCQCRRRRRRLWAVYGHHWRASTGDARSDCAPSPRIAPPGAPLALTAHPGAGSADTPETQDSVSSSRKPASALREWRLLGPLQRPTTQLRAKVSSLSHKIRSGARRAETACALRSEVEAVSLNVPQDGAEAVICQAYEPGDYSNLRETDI
T2 sequence (P43140 whole entry): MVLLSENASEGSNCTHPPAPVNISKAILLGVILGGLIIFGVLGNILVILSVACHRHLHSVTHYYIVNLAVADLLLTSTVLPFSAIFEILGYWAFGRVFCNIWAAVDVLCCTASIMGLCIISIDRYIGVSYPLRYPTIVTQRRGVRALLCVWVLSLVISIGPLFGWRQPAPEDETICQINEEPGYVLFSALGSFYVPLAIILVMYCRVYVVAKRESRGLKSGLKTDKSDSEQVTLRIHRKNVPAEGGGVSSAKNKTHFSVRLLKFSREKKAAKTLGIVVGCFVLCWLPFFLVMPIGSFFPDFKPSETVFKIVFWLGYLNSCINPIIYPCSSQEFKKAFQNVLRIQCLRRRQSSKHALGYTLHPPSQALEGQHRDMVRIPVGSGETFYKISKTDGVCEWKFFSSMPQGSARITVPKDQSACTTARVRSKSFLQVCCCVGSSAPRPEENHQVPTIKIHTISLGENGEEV
Outline: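 Rat cerebral cortex membranes in 50 mM Tris-HCl, 10 mM MgCl2, pH 7.4. About 250 µg protein incubated 30 min at 25 °C with 0.2 nM [3H]prazosin. Nonspecific binding with 10 µM phentolamine. Triplicates, filtration, scintillation counting. Ki by Cheng-Prusoff from iteratively fitted IC50. Prescreen at 10^-6 M, dose-response curves if displacement ≥55%.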

| Structure (SMILES) | Ki [1] [nM] | Ki [2] [nM] |
| --- | --- | --- |
| CCCCOc1ccccc1N1CCN(CCCCN2CC(=O)N3CCCC3C2=O)CC1 (configuration not stated) | 8.7 | 10.5 |
| N#Cc1ccccc1N1CCN(CCCCN2C(=O)C3CCCN3C2=O)CC1 (configuration not stated) | 4 | 4.9 |
| N#Cc1ccccc1N1CCN(CCCCN2CC(=O)N3CCCCC3C2=O)CC1 (configuration not stated) | 15 | 30 |
| Nc1cccc(N2CCN(CCCCN3C(=O)C4CCCCN4C3=O)CC2)c1 (configuration not stated) | 68 | 231 |
| O=C1C2CCCCN2C(=O)N1CCCCN1CCN(c2ccccc2Oc2ccccc2)CC1 (configuration not stated) | 0.6 | 2.4 |
| CCCOC(=O)c1ccccc1N1CCN(CCCCN2C(=O)C3CCCN3C2=O)CC1 (configuration not stated) | 4.8 | 41 |
| Cc1ccccc1N1CCN(CCCCN2C(=O)C3CCCN3C2=O)CC1 (configuration not stated) | – | 7 |
| CCCCOc1ccccc1N1CCN(CCCCN2C(=O)C3CCCCN3C2=O)CC1 (configuration not stated) | 2.2 | 5 |
| CCCCOc1ccccc1N1CCN(CCCN2CC(=O)N3CCCCC3C2=O)CC1 (configuration not stated) | 92 | 13 |
| CCS(=O)(=O)Nc1cccc(N2CCN(CCCCN3C(=O)C4CCCN4C3=O)CC2)c1 (configuration not stated) | – | > 1000 |
| CCCOC(=O)c1ccccc1N1CCN(CCCN2C(=O)C3CCCCN3C2=O)CC1 (configuration not stated) | 46 | 13 |
| CCCNC(=O)c1ccccc1N1CCN(CCCCN2CC(=O)N3CCCC3C2=O)CC1 (configuration not stated) | 1230 | 1354 |
| CCCCOc1ccccc1N1CCN(CCCN2C(=O)C3CCCN3C2=O)CC1 (configuration not stated) | 15 | 6.4 |
| CC(C)C(=O)Nc1cccc(N2CCN(CCCN3C(=O)C4CCCCN4C3=O)CC2)c1 (configuration not stated) | 776 | 4430 |
| N#Cc1ccccc1N1CCN(CCCN2CC(=O)N3CCCC3C2=O)CC1 (configuration not stated) | 27 | 17 |
| O=C1C2CCCN2C(=O)N1CCCN1CCN(c2cccc(Br)c2)CC1 (configuration not stated) | 34 | 25 |
| N#Cc1ccccc1N1CCN(CCCN2C(=O)C3CCCCN3C2=O)CC1 (configuration not stated) | 65 | 8.2 |
| CC(C)C(=O)Nc1cccc(N2CCN(CCCCN3C(=O)C4CCCN4C3=O)CC2)c1.Cl (configuration not stated) | 193 | 5425 |

| Structure (SMILES) | Ki [1] [nM] | Ki [2] [nM] |
| --- | --- | --- |
| COc1ccccc1N1CCN(CCCCN2CC(=O)N3CCCC3C2=O)CC1 (configuration not stated) | 12 | 25 |
| COc1ccccc1N1CCN(CCCN2CC(=O)N3CCCCC3C2=O)CC1 (configuration not stated) | 143 | 29 |
| CCCNC(=O)c1ccccc1N1CCN(CCCN2C(=O)C3CCCN3C2=O)CC1 (configuration not stated) | 808 | 608 |
| O=C1C2CCCCN2C(=O)N1CCCCN1CCN(c2cccc(Br)c2)CC1 (configuration not stated) | 5.4 | 5.9 |
| CC(C)C(=O)Nc1cccc(N2CCN(CCCCN3CC(=O)N4CCCCC4C3=O)CC2)c1 (configuration not stated) | 198 | 16140 |
| CCCOC(=O)c1ccccc1N1CCN(CCCN2CC(=O)N3CCCC3C2=O)CC1 (configuration not stated) | – | 12 |
| Cc1ccccc1N1CCN(CCCN2C(=O)C3CCCCN3C2=O)CC1 (configuration not stated) | 220 | 5.7 |
| Cc1ccccc1N1CCN(CCCCN2CC(=O)N3CCCCC3C2=O)CC1 (configuration not stated) | 32 | 27 |
| Nc1cccc(N2CCN(CCCN3C(=O)C4CCCN4C3=O)CC2)c1 (configuration not stated) | 1180 | 393 |
| Cc1ccccc1N1CCN(CCCN2CC(=O)N3CCCC3C2=O)CC1 (configuration not stated) | 48 | 17 |
| O=C1C2CCCN2C(=O)CN1CCCCN1CCN(c2cccc(C(F)(F)F)c2)CC1 (configuration not stated) | 5.5 | 72 |
| O=C1C2CCCCN2C(=O)CN1CCCN1CCN(c2cccc(C(F)(F)F)c2)CC1 (configuration not stated) | 179 | 339 |
| CCCNC(=O)c1ccccc1N1CCN(CCCCN2C(=O)C3CCCCN3C2=O)CC1 (configuration not stated) | 378 | 521 |
| CCCOC(=O)c1ccccc1N1CCN(CCCCN2CC(=O)N3CCCCC3C2=O)CC1 (configuration not stated) | 28 | 392 |
| O=C1C2CCCCN2C(=O)N1CCCCN1CCN(c2ccccc2Br)CC1 (configuration not stated) | 3.4 | 6.2 |
| CCCNC(=O)c1ccccc1N1CCN(CCCN2CC(=O)N3CCCCC3C2=O)CC1 (configuration not stated) | 4610 | 811 |
| CC(C)C(=O)Nc1cccc(N2CCN(CCCN3CC(=O)N4CCCC4C3=O)CC2)c1 (configuration not stated) | 266 | 1440 |
